ChEMBL document CHEMBL1123052, “Structure-activity relationships for prazosin and WB 4101 analogues as alpha 1-adrenoreceptor antagonists” (J Med Chem, 1985)
Structures can show the parent of a compound that is named as a salt.

Assays:
[1] = Selectivity as the ratio of pA2 value against alpha 1 receptor to that of alpha-2 receptor.
How it was run: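 Ratio computed as the antilog of the α1 pA2 minus the α2 pA2. The α1 pA2 came from rat epididymal vas deferens against norepinephrine, and the α2 pA2 from field-stimulated prostatic vas deferens against clonidine.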

[2] = molecular target: T1, Adrenergic receptor alpha-1 (Rattus norvegicus, UniProt P15823+P23944+P43140); experiment: Alpha-1-Adrenoceptor blocking activity as antagonism of (-)-norepinephrine induced contractions of epididymal vas deferens; type: functional, tissue-based
T1 sequence (P15823 whole entry): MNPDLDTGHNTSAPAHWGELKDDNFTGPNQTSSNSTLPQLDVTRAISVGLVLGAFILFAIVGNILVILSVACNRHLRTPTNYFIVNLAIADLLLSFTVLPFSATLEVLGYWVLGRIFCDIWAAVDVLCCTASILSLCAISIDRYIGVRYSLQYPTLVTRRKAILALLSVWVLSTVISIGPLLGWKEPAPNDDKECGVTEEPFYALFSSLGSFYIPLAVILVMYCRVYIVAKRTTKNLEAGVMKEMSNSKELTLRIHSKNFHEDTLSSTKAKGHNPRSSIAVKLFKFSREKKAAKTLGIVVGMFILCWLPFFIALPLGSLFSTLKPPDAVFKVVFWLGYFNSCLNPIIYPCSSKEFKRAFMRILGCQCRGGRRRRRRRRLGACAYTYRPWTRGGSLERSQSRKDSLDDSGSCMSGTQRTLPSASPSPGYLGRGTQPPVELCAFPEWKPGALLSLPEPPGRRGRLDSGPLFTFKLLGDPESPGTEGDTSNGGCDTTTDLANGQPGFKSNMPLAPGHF
T1 sequence (P23944 whole entry): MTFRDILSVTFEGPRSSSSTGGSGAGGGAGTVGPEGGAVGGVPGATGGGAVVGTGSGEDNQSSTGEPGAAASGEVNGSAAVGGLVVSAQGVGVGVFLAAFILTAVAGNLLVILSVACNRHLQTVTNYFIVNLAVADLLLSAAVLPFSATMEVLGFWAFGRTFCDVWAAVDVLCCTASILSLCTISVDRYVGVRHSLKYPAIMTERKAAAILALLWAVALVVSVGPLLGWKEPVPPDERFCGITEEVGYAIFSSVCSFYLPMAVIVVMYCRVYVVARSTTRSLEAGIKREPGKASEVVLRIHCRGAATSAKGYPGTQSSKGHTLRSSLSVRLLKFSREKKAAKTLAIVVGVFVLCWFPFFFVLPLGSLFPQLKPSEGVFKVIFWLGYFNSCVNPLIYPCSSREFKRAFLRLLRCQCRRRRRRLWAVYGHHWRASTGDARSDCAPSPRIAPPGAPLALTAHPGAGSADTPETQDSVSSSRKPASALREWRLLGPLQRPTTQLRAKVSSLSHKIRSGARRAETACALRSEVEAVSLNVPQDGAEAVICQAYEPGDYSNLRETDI
T1 sequence (P43140 whole entry): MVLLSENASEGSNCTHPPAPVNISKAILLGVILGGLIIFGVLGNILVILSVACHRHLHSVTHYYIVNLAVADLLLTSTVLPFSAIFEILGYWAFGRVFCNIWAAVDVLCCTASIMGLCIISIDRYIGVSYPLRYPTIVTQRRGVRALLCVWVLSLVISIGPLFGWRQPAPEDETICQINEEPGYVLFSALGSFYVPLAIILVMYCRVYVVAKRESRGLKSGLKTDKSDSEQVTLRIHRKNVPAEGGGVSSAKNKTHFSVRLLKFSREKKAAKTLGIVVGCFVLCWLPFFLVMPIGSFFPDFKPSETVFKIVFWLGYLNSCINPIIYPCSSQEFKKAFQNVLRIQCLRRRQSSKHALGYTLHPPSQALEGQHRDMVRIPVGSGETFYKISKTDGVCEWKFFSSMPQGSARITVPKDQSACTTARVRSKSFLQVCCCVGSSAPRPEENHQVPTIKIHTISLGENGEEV

Rattus norvegicus = species: Rattus norvegicus; experiment: (§1) Alpha-2-adrenoceptor blocking activity was determined by antagonism of clonidine induced depression of the twitch responses of the field stimulated prostatic portion of the vas deferens and the potency was expressed as pA2.; type: functional; details: read-out: pA2 (converted)
[3] = molecular target: T1, Adrenergic receptor alpha-1; experiment: Alpha-1 adrenergic receptor blocking activity was assessed by antagonism of (-)-norepinephrine induced contractions of the epididymal portion of the vas deferens and the potency was expressed as pA2.; type: functional, tissue-based
How it was run: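 Male albino rat (175–200 g) epididymal vas deferens, 14 mm, in Krebs at 37 °C gassed 95% O2–5% CO2, 0.4 g load, with propranolol 1 μM, cocaine 10 μM, deoxycorticosterone acetate 40 μM. ≥1 h equilibration. Cumulative norepinephrine curves: second as control, third after 30 min antagonist. Time-matched untreated tissues. Schild pA2 from EC50 dose ratios, three antagonist concentrations, n≥5 each.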

[4] = molecular target: T2, Adrenergic receptor alpha-2 (Rattus norvegicus, UniProt P22086+P19328+P22909); experiment: as §1; type: functional, tissue-based
T2 sequence (P22086 whole entry): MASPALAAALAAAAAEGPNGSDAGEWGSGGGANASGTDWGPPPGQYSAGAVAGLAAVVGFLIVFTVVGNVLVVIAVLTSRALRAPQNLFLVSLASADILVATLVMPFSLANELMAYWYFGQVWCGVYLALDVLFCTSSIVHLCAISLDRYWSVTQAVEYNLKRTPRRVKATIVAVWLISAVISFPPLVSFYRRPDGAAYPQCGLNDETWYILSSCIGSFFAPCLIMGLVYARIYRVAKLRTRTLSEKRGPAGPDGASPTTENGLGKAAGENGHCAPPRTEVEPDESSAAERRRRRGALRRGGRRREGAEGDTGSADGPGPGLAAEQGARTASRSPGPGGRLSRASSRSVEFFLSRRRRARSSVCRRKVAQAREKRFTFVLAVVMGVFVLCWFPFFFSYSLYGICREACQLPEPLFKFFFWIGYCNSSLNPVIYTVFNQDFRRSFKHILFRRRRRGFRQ
T2 sequence (P19328 whole entry): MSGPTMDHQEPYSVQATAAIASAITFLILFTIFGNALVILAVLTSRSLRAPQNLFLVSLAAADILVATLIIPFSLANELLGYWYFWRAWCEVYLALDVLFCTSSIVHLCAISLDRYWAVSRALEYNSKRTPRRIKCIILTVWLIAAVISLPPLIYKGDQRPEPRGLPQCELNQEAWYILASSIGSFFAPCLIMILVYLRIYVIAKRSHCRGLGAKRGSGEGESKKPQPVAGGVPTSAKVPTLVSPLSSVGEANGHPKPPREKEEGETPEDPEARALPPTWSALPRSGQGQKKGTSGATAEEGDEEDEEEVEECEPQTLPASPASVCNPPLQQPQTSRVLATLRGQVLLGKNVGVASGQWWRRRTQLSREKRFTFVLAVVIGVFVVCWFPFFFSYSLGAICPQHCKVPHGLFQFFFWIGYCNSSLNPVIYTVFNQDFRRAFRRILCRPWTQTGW
T2 sequence (P22909 whole entry): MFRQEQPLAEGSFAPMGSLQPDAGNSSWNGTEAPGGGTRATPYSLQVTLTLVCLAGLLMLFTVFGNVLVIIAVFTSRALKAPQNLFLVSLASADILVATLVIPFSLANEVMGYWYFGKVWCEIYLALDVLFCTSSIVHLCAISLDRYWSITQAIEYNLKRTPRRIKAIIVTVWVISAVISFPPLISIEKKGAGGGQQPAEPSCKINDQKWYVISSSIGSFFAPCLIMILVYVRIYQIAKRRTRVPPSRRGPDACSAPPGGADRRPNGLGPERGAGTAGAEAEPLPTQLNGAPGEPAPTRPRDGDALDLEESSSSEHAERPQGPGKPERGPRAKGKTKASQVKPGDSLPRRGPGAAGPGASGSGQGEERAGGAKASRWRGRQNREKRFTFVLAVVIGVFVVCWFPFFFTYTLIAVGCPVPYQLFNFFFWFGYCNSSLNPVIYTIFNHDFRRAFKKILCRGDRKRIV
How it was run: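 Field stimulation 0.1 Hz, 3-ms pulses, 10–35 V. Propranolol, cocaine and deoxycorticosterone present. After 1 h, one tissue was given antagonist for 30 min and the contralateral tissue served as control. Clonidine curves for 50% twitch inhibition gave dose ratios. Three concentrations (two if limited above 30 μM), n≥5; Schild or van Rossum pA2.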

Row | Compound | Selectivity ratio [1] | pA2 [2] | pA2 [3] | pA2 [4] | Kb (Rattus norvegicus) [µM]
1 | Cl.O=C(NCCNCC1COc2ccccc2O1)c1ccco1 (stereo unspecified) | 22 | 7.19 | – | – | 1.41
2 | COc1cc2nc(NCC3COc4ccccc4O3)nc(N)c2cc1OC.Cl (stereo unspecified) | 11 | 7.22 | – | – | 0.676
3 | COc1cccc(OC)c1OCCN1CCN(C(=O)c2ccco2)CC1.Cl | 55 | 6.45 | – | – | 19.5
4 | Cl.O=C(c1ccco1)N1CCN(CC2COc3ccccc3O2)CC1 (stereo unspecified) | 0.59 | – | 6.05 | – | 0.525
5 | COc1cc2nc(NCCOc3c(OC)cccc3OC)nc(N)c2cc1OC.Cl | 87 | 7.88 | – | – | 1.15
6 | COc1cccc(OC)c1OCCNCC1COc2ccccc2O1 (stereo unspecified) [2- (2,6-DIMETHOXYPHENOXYETHYL)AMINOMETHYL-1,4-BENZODIOXANE HYDROCHLORIDE (WB 4101)] | 347 | – | – | – | 0.513

Now from value to compound, other results behind:

Row | Selectivity ratio [1] | pA2 [2] | pA2 [3] | pA2 [4] | Compound | Kb (Rattus norvegicus) [µM]
7 | 89 | 7.86 | – | 5.91 | COc1cc2nc(N(C)CCOc3c(OC)cccc3OC)nc(N)c2cc1OC.Cl | –
8 | 3890 | 8.81 | – | – | COc1cc2nc(NCCNC(=O)c3ccco3)nc(N)c2cc1OC.Cl | 6.03
9 | 65 | 7.18 | – | – | COc1cc2nc(N(C)CCN(C)C(=O)c3ccco3)nc(N)c2cc1OC.Cl | 4.27
